Measured values reported in ChEMBL document CHEMBL1148169, “Bioactive and other sesquiterpenoids from Porella cordeana” (1993).

Key:
Saccharomyces cerevisiae [1] = experiment: DNA damaging activity against RS322YK rad52 DNA repair gene deficient Saccharomyces cerevisiae mutant assessed as drug level required to produce 12 mm zone of inhibition after 48 hrs; type: functional
Procedure, shortened: (§1)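 Agar well-diffusion test on Saccharomyces cerevisiae strains differing in DNA-repair genes. Sample is placed in a 100 μl well and the plate is incubated 48 h at 37°. The value is the concentration in μg/ml that gives a 12 mm diameter inhibition zone around the well.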

Saccharomyces cerevisiae [2] = experiment: DNA damaging activity against RS167N rad6 DNA repair gene deficient Saccharomyces cerevisiae mutant assessed as drug level required to produce 12 mm zone of inhibition after 48 hrs; type: functional; procedure, shortened: as §1
Saccharomyces cerevisiae [3] = experiment: DNA damaging activity against DNA repair gene deficient Saccharomyces cerevisiae mutant assessed as drug level required to produce 12 mm zone of inhibition after 48 hrs

## CC1(C)CCC[C@]2(C)C3=C(COC3=O)C(=O)C[C@@H]12
Saccharomyces cerevisiae [1]
  IC12: > 1000 µg/mL
Saccharomyces cerevisiae [2]
  IC12: > 1000 µg/mL
Saccharomyces cerevisiae [3]
  IC12: > 1000 µg/mL

## CC1(C)CCC[C@@]2(C)C1=CC(=O)C1=C2C(=O)OC1
Saccharomyces cerevisiae [1]
  IC12: > 1000 µg/mL
Saccharomyces cerevisiae [2]
  IC12: > 1000 µg/mL
Saccharomyces cerevisiae [3]
  IC12: > 1000 µg/mL

## C[C@@H]1CCCC2=CC(=O)[C@@H]3[C@@H](C3(C)C)[C@]21C [ARISTOLONE]
Saccharomyces cerevisiae [1]
  IC12: 390 µg/mL
Saccharomyces cerevisiae [2]
  IC12: > 1000 µg/mL
Saccharomyces cerevisiae [3]
  IC12: > 1000 µg/mL

## CC1(C)CCC[C@]2(C)[C@H]3C(=O)OCC3=CC[C@@H]12 [DRIMENIN]
Saccharomyces cerevisiae [1]
  IC12: 200 µg/mL
Saccharomyces cerevisiae [2]
  IC12: > 1000 µg/mL
Saccharomyces cerevisiae [3]
  IC12: > 1000 µg/mL

## C[C@@H]1[C@@H]2C[C@@]3(C)C(=O)c4ccoc4C[C@@]13C(=O)O2 [NORPINGUISANOLIDE]
Saccharomyces cerevisiae [1]
  IC12: > 1000 µg/mL
Saccharomyces cerevisiae [2]
  IC12: > 1000 µg/mL
Saccharomyces cerevisiae [3]
  IC12: > 1000 µg/mL
